≈ marks a conversion by molar mass, not a printed value.
Legend:
Assay type in all cases: functional
[1] = test system: Mycobacterium tuberculosis; test: Antimycobacterial activity against Mycobacterium tuberculosis H37Rv after 2 to 3 weeks by broth microdilution assay
Outline: (§1)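 M. tuberculosis H37Rv in broth microdilution. Compounds were first screened at one fixed concentration in triplicate, and actives went on to MIC determination. Plates were incubated 2–3 weeks at 37 °C in a CO₂ incubator. MIC was read visually as the absence of growth turbidity.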

[2] = test system: Mycobacterium tuberculosis; test: Bactericidal activity against Mycobacterium tuberculosis H37Rv after 20 days; settings: 480 h
Outline: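 After the microdilution MIC run, 0.02 mL of H37Rv suspension from wells at MIC and higher concentrations was plated on 7H10 agar (7H11 also named). Viable counts were taken after 20 days at 37 °C. MBC is the lowest concentration that cut viable counts by at least 99% versus compound-free wells.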

[3] = test system: Mycobacterium tuberculosis; test: Antimycobacterial activity against Mycobacterium tuberculosis; outline: as §1

Compound | MIC [1] | MBC [2] | MIC [3]
O=C(NNC(=O)c1ccncc1)C(=O)c1c[nH]c2ccccc12 | 64 µg/mL (≈ 208 µM) |  | 
CO[C@H]1/C=C/O[C@@]2(C)Oc3c(C)c(O)c4c(O)c(c(/C=N/N5CCN(C)CC5)c(O)c4c3C2=O)NC(=O)/C(C)=C\C=C\[C@H](C)[C@H](O)[C@@H](C)[C@@H](O)[C@@H](C)[C@H](OC(C)=O)[C@@H]1C [RIFAMPIN] | 0.06 µg/mL (≈ 0.0729 µM) |  | 
NNC(=O)c1ccncc1 [ISONIAZID] | 0.125 µg/mL (≈ 0.911 µM) |  | 
O=C(CSc1nc2ccccc2s1)Nc1ccc(F)cc1 | 64 µg/mL (≈ 201 µM) |  | 
O=[N+]([O-])c1cccc(-n2cc(CSc3nc4ccccc4s3)nn2)c1 | 8 µg/mL (≈ 21.7 µM) | 64 µg/mL (≈ 173 µM) | 
O=C(NN1CCOCC1)C(=O)c1c[nH]c2ccccc12 | < 128 µg/mL |  | 
Clc1ccc(-n2cc(CSc3nc4ccccc4s3)nn2)cc1 | < 128 µg/mL |  | 
CC1(C)O[C@H]2OC(Cn3cc(CSc4nc5ccccc5s4)nn3)[C@@H]3OC(C)(C)O[C@@H]3[C@@H]2O1 (stereo partly drawn) | 8 µg/mL (≈ 16.3 µM) | 32 µg/mL (≈ 65.2 µM) | 
CN1CCN(C(=O)C(=O)c2c[nH]c3ccccc23)CC1 | < 128 µg/mL |  | 
Cc1ccccc1-n1cc(CSc2nc3ccccc3s2)nn1 | < 128 µg/mL |  | 
O=C(CSc1nc2ccccc2s1)NNC(=O)c1ccncc1 | < 128 µg/mL |  | 
O=C(C(=O)N1CCCC1)c1c[nH]c2ccccc12 | < 128 µg/mL |  | 
Clc1ccccc1-n1cc(CSc2nc3ccccc3s2)nn1 | 16 µg/mL (≈ 44.6 µM) |  | 
O=C(C(=O)N1CCCCC1)c1c[nH]c2ccccc12 | < 128 µg/mL |  | 
c1ccc(-n2cc(CSc3nc4ccccc4s3)nn2)cc1 | < 128 µg/mL |  | 
O=C(C(=O)N1CCSCC1)c1c[nH]c2ccccc12 | < 128 µg/mL |  | 
O=C(CSc1nc2ccccc2s1)NN1CCOCC1 | < 128 µg/mL |  | 

Compound | MIC [1] | MBC [2] | MIC [3]
CC1(C)OCC(Cn2cc(CSc3nc4ccccc4s3)nn2)O1 (stereo not drawn) | < 128 µg/mL |  | 
O=C(CSc1nc2ccccc2s1)N1CCCC1 | < 128 µg/mL |  | 
Brc1ccc(-n2cc(CSc3nc4ccccc4s3)nn2)cc1 | 16 µg/mL (≈ 39.7 µM) |  | 
CC1COC2(CCN(c3nc(=O)c4cc(C(F)(F)F)cc([N+](=O)[O-])c4s3)CC2)O1 (stereo not drawn) |  |  | 0.001 µg/mL (≈ 0.00232 µM)
O=C(CSc1nc2ccccc2s1)N1CCSCC1 | 64 µg/mL (≈ 206 µM) |  | 
CCOc1ccc(-n2cc(CSc3nc4ccccc4s3)nn2)cc1 | < 128 µg/mL |  | 
Clc1cccc(-n2cc(CSc3nc4ccccc4s3)nn2)c1 | 8 µg/mL (≈ 22.3 µM) | > 64 µg/mL | 
CN1CCN(C(=O)CSc2nc3ccccc3s2)CC1 | < 128 µg/mL |  | 
O=[N+]([O-])c1ccc(-n2cc(CSc3nc4ccccc4s3)nn2)cc1 | 8 µg/mL (≈ 21.7 µM) | 32 µg/mL (≈ 86.6 µM) | 
Fc1ccc(-n2cc(CSc3nc4ccccc4s3)nn2)cc1 | < 128 µg/mL |  | 
O=C(CSc1nc2ccccc2s1)NCc1ccc(F)cc1 | < 128 µg/mL |  | 
c1cncc(-n2cc(CSc3nc4ccccc4s3)nn2)c1 | 16 µg/mL (≈ 49.2 µM) |  | 
O=C(CSc1nc2ccccc2s1)N1CCCCC1 | < 128 µg/mL |  | 
O=C(CSc1nc2ccccc2s1)N1CCOCC1 | < 128 µg/mL |  | 
O=C(CSc1nc2ccccc2s1)Nc1ccc(Br)cc1 | < 128 µg/mL |  | 
O=C(CSc1nc2ccccc2s1)Nc1ccccn1 | 64 µg/mL (≈ 212 µM) |  | 
O=C(C(=O)N1CCOCC1)c1c[nH]c2ccccc12 | < 128 µg/mL |  | 
